GRIN3A LBD mod: modulates the human NR3A ligand-binding domain; 340,000 tested, 2.5% active; NR3A LBD differential scanning fluorimetry, Tm shift; 0% = protein alone, 100% = glycine-bound protein; Tm shift relative to glycine control, % at 25 µM;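 active = melting temperature shift of at least 10% of the positive control shift, at one fixed dose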
CHOP inh: blocks CHOP induction under ER stress; CHO-K1 CHOP-promoter luciferase, tunicamycin-induced, 15-18 h; inhibition, % at 10 µM; 220,000 tested, 3.8% active; AID 2732;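 active = compounds that reduced the stress-induced luciferase reporter signal by more than about 70% of percent inhibition, limit read from the data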;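 note: 0% = tunicamycin plus vehicle and 100% = wells without tunicamycin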
MPTP inh: blocks calcium-induced mitochondrial swelling | isolated mouse mitochondria, Ca2+ swelling absorbance, 30 min | inhibition, % at 10 µM | 360,000 tested, 1.4% active;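 active = inhibition of 50% or more, scaled per plate between neutral and stimulator controls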;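 note: 0% = DMSO wells given calcium and 100% = 1 mM EGTA wells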
EBV gp42 block: inhibitors of Epstein-Barr virus glycoprotein 42 | Q1HVG2 | Fluorescence polarization binding assay, mP read-out | inhibition, % (tested at 21.74 µM) | 220,000 tested, 0.42% active; in the data active = inhibition above about 50%
Target sequence (Q1HVG2 whole entry, looked up): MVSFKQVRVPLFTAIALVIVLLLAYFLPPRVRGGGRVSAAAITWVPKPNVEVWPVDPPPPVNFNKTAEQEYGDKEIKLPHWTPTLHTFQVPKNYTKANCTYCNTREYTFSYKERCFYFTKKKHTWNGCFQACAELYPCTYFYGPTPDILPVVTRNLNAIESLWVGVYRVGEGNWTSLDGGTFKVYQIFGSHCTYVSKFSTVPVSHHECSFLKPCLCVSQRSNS
WT yeast gro inh: growth inhibition of WT yeast, mitochondrial fusion screen; mitochondrial fusion phenotypic screen, WT strain; inhibition, % at 10 µM; 190,000 tested, 2.1% active; AID 1362; in the data active = inhibition above about 58%; tested in S. cerevisiae
TbMetRS inhib: blocks T. brucei methionyl-tRNA synthetase activity. purified T. brucei MetRS, ATP depletion, Kinase-Glo luminescence. 360,000 tested, 0.4% active. inhibition, % at 11.9 µM. AID 624268;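 active = inhibition above a per-plate cutoff of the control wells' mean inhibition plus 3 SD, cut at about 5.5% in these data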;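 note: 0% = DMSO wells median and 100% = median of wells with control inhibitor compound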
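technique = Kinase-Glo luminescence, ATP depletion format | system = purified MetRS (methionyl-tRNA synthetase) enzyme from Trypanosoma brucei | timing = 15 min preincubation, 2 h reaction, all 25 °C | evaluation = percent inhibition versus plate control medians | dosing = single dose, 11.9 µM final nominal, 0.9% final DMSO | also added = substrates ATP, L-methionine and bulk Escherichia coli tRNA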
* = called active by the depositor; x = not tested or not shown. A selection: hits, their analogues and other compounds. The true share with any hit is near 6.4%.

SMILES	GRIN3A LBD mod	CHOP inh	MPTP inh	EBV gp42 block	WT yeast gro inh	TbMetRS inhib
CCOc1cccc(C(=O)Nc2cccc(C(C)=O)c2)c1	-43	62	1	1	22	-1
COC(=O)c1c(O)cc(C(C)(C)C)n(-c2ccccc2)c1=O	18*	-20	1	1	13	0
Clc1ccc(-c2cc3ccccc3nc2N2CCCC2)cc1	-3	-6	1	-5	70*	-1
O=C(CSc1nccc(=O)[nH]1)N1c2ccccc2CCc2ccccc21	-1	-10	0	0	3	0
O=C(CCCOc1ccc(Cl)cc1Cl)N/N=C/c1cccc([N+](=O)[O-])c1	1	76*	7	-17	-3	0
O=C(C1=C(O)C(=O)N(Cc2ccco2)C1c1cccnc1)c1cc2ccccc2o1 (configuration not stated)	2	3	-2	-2	10	1
CC(=O)Nc1ccc2c(c1)Cc1cc(N3C(=O)C=CC3=O)ccc1-2	24*	x	4	x	x	0
CSc1ccccc1NC(=O)NCCCl	242*	8	0	-2	-6	-1
CCOC(=O)N1CCN(c2nc(-c3ccco3)cc(C(F)(F)F)n2)CC1	5	86*	3	-5	8	-1
Cc1ccc(-c2ccc(CCC(=O)O)n2-c2ccc(O)cc2)cc1	-1	-4	-3	-10	7	0
Cc1nn(C)c(-c2n[nH]c(=S)n2-c2ccccc2)c1Cl	0	-9	0	-11	18	1
COc1ccc(NC(=S)N2CCc3ccccc3C2)cc1	-1	-11	0	0	4	0
CCOC(=O)Cc1csc(NC(=O)Nc2cccc(OC)c2)n1	14*	12	10	-6	x	0
CCC(C)c1ccc(NC(=S)NC2CCN(Cc3ccccc3)CC2)cc1 (configuration not stated)	-6	87*	18	-4	75*	-1
CC(=O)Nc1cccc(-c2csc(Nc3ccc(Cl)cn3)n2)c1	14*	16	0	-3	76*	0
COc1cc(/C=C2\SC(=O)N(c3cccc(Cl)c3)C2=O)cc([N+](=O)[O-])c1O	1	105*	0	87*	56	0
Cc1cc(C)c2nc(-c3ccccn3)cc(C(=O)Nn3cnnc3)c2c1	-2	15	4	3	9	0
CCCC1(CCC)NC(=O)N(CC(=O)N2CCc3ccccc32)C1=O	1	x	0	x	x	0
Cc1ccc(NCC(=O)N/N=C/c2c[nH]c3ccccc23)cc1	24*	10	2	-1	-4	0
O=C(c1ccco1)N1CCN(c2nc(C3CC3)nc3c2nnn3Cc2ccccc2Cl)CC1	-1	23	0	-14	18	-1
C/C(=N\NC(=S)NCc1ccccc1)c1ccc2ccccc2c1OC(F)F	-2	48	2	-24	68*	0
Cc1ccc(NC(=O)c2nc[nH]c2C(=O)N2CCN(C(=O)OC(C)(C)C)CC2)cc1	12*	x	0	x	x	0
C[C@@H](NC(=O)c1nc[nH]c1C(=O)N1CCc2ccccc2C1)c1ccccc1	0	x	0	x	x	0
CCN(c1ccccc1)S(=O)(=O)c1ccc(Cl)nc1	0	2	-1	-11	14	0
CS(=O)(=O)N(Cc1ccc(C(=O)NN=C2CCCCCC2)cc1)c1ccccc1	13*	-6	-2	0	-1	-1
SMILES	GRIN3A LBD mod	CHOP inh	MPTP inh	EBV gp42 block	WT yeast gro inh	TbMetRS inhib
COc1ccc(Cl)cc1C(=O)NC(=S)Nc1cc(-c2nc3ccccc3[nH]2)ccc1C	18*	27	3	-9	11	0
Cc1ccc(N2C(=S)N=C(Nc3ccccc3C)C23CCOC(C)(C)C3)cc1 (configuration not stated)	0	84*	0	-19	3	-1
Cc1ccc(-c2cc(C(=O)N/N=C/c3c(C)nn(-c4ccccc4)c3C)n[nH]2)s1	15*	-7	0	-29	10	-2
COc1ccc(OCCN2CCC(C(=O)NC(c3ccc(C)cc3)c3ccccn3)CC2)cc1 (configuration not stated)	x	x	0	x	x	0
CCCCNC(=O)c1cccc2c(=O)c(C)c(-c3ccccc3)oc12	2	8	1	-21	12	0
COc1ccc(S(=O)(=O)N2CC=C(C(=O)Nc3ccc(NC(C)=O)cc3)CC2)cc1	0	-3	0	-6	7	1
Oc1ccc(-c2nc(-c3ccc(O)c(O)c3)cs2)cc1	21*	x	16	0	-10	0
CN(c1ccccc1)S(=O)(=O)c1ccc(C(=O)NNC(=O)c2ccccc2)cc1	0	x	-2	x	x	0
C#CCOc1ccc(Cl)cc1/C=C1/C(=O)ON=C1C	-1	x	0	x	x	0
CCOc1ccccc1Cn1c(=O)oc2ccc(C)cc21	-1	10	0	-13	22	-1
COc1ccccc1S(=O)(=O)N1CCNC(=O)C1	0	x	-1	x	x	0
O=C(Nc1cccc(C(F)(F)F)c1)c1ccc(-c2ccc(F)c(F)c2)c2ccoc12	x	x	0	x	x	0
COC(=O)Cc1[nH]n(-c2nc3ccccc3s2)c(=O)c1C(C)=Nc1ccc(Cl)cc1	1	83*	0	-12	x	-1
COc1ccccc1Nc1nc(-c2cccc(N3C(=O)c4ccccc4C3=O)c2)cs1	15*	49	-2	5	-1	0
Cc1cccc(NS(=O)(=O)c2ccc(C(=O)N3CCCC3)cc2)c1C	19*	x	2	x	x	0
CCC1CCCCN1CCCNC(=O)CS(=O)Cc1nc(-c2ccc(OC)c(OC)c2)oc1C (configuration not stated)	5	x	-1	x	x	-1
Cc1ccc(SCc2nc3ccccc3n2CC(=O)Nc2c(C)cccc2C)cc1	-1	90*	9	-24	-7	0
O=C(N/N=C\c1ccc(-c2ccc([N+](=O)[O-])cc2)o1)c1ccc2c(c1)OCO2	31*	12	3	14	15	1
CNC(=S)NCCC(c1ccccc1)c1ccccc1	-2	-4	4	-3	67*	1
CSc1nc2ccccc2n1CC(=O)Nc1ccccc1	1	21	-3	-7	6	0
Cc1ccc(S(=O)(=O)c2c(N)n(-c3ccccc3)c3nc4ccccc4nc23)cc1	-5	29	2	27	-21	-1
COc1c(Cl)c(=O)oc2ccc(Cl)cc12	x	x	-3	x	x	0
Cc1ccc(COn2c(-c3ccc(Cl)cc3Cl)nc3ncccc32)cc1	1	11	-6	0	71*	-1
